Assay results taken from the RNAGym collection of RNA variant scans (doi:10.1126/science.aae0568).
Variants at the floor of the assay were thinned out.

B1: tRNA (parent)
chain: GUUCCGUUGGCGUAAUGGUAACGCGUCUCCCUCCUAAGGAGAAGACUGCGGGUUCGAGUCCCGUACGGAACG

Variants of: B1
Test: yeast fitness relative to wild type (ratio to wild type); higher = fitter; tRNA-Arg(CCU), competitive growth, 37 C, YPD
Procedure, shortened: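 A pool of Saccharomyces cerevisiae strains, each with a tRNA-Arg(CCU) gene variant at the native genomic locus, was competed in YPD at 37°C for 24 hours across six parallel replicates. The variants had been chemically synthesised at a 3% per-site mutation rate over 69 sites, and gene amplicons before and after competition were read by 100-nucleotide paired-end sequencing. Darwinian fitness relative to wild type rested on changes in genotype frequencies. Genotypes required ≥ 100 starting reads, and estimates < 0.5 were set to 0.5.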

Point of comparison: U54A C62A, yeast fitness 0.595. Against it:
- C29G C49U G63A — lower, 0.513
- C4U A14G C29A — lower, ≤ 0.5
- G17A C62U A69U — lower, 0.587
- C4U A36C — lower, 0.542
- A45C U54G — higher, 0.605
- A20C A21G A57C — lower, 0.531
- G10C U16G C31A U32G A57U — lower, ≤ 0.5
- A15C A20G C31A U59C A69G — lower, ≤ 0.5
- G41C C46A C55G — lower, ≤ 0.5
- G12A U28G — higher, 0.607
- C24A A37U — lower, 0.579
- U19A U53A — lower, 0.553
- C4G G17A A69C — lower, 0.525
- C4A C33A — higher, 0.705
- G6A C11A A57C G68A — lower, 0.549
- G25C C27G — lower, 0.553
- G12A G17C G58A A70G — lower, ≤ 0.5
- G6A C11A C46G — lower, ≤ 0.5
- G9A C24G C27U G44C C61G — lower, ≤ 0.5
- C22G C49A G56C G58C C60G — higher, 0.605
- A21G C22U A37U A45G C46G C55A — lower, ≤ 0.5
- C4G U8A A14C G48A G63C — lower, ≤ 0.5
- G6A A14G C24A C31U A40U A70G — lower, ≤ 0.5
- U7C A14G G17A A69U — lower, 0.553
- G48A C61G A69C — higher, 0.603
- C55G G67A — higher, 0.729
- U3C C31U C46A — higher, 0.79
- G6A G10C A20G C22U G38C U53C C61G — lower, ≤ 0.5
- U2G A57G — higher, 0.82
- C22G U28A A36U — higher, 0.631
- C5G U13C A21C G68U — lower, ≤ 0.5
- A15U G39A A57U C62G — lower, 0.502
- A15G C49U C60G — lower, ≤ 0.5
- U2A C5U G6A G39C C60A — lower, ≤ 0.5
- C11G G12C C60G — lower, ≤ 0.5
- G12C A40G G58C C61G A65C — lower, ≤ 0.5
- G10C C27G A42C C49A — lower, ≤ 0.5
- C24U A42G C49G C61G — higher, 0.627
- C5A U35G U47C C61G — lower, ≤ 0.5
- U2C A14C U35C — lower, ≤ 0.5
- G18C G58A — higher, 0.701
- C27A C30A A45C G56C C60U G68U — lower, ≤ 0.5
- C22G A45U G48C — lower, 0.511
- A14G C34G G63C G67C — lower, ≤ 0.5
- A20G U47C G58U A65U — lower, ≤ 0.5
- G12C G18C — lower, 0.55
- A42U G63U — higher, 0.701
- C5U A40U A42C A65U — lower, ≤ 0.5
- C22U A36C U54C A57U — lower, ≤ 0.5
- A15U U59C C62A — lower, ≤ 0.5
- U2A A40G A69U — lower, 0.553
- C5U A70G — higher, 1.01
- A20G A40C A42U A43C G48A — lower, 0.562
- U32C C46A — higher, 0.88
- G25A G48A — higher, 0.981
- G6C C33U G38C G52C C62U — lower, ≤ 0.5
- C49G C55G C61G — lower, 0.558
- U19G G56A C60U — higher, 0.69
- C5A C33A — higher, 0.67
- C4U U8A C22U — lower, ≤ 0.5
- A20G A42C A45C G67C — lower, ≤ 0.5
- U28C G38C G51C — lower, ≤ 0.5
- C31U A65C — higher, 0.926
- G6C A65G C66U — higher, 0.84
- C30A C61U A65U — lower, ≤ 0.5
- G6A C11A A40G — lower, ≤ 0.5
- C5G U19C A57U — lower, 0.533
- U8C A37C — higher, 0.892
- C22U A43U C55G — the same, 0.595
- C5U A45C G56C — lower, 0.572
- C5U C31G U59C — higher, 0.913
- U7C G51A C62G A65G — lower, ≤ 0.5
- C11U A40G C61G — lower, ≤ 0.5
- G9A A21U G48C C55A C66G G67C — lower, ≤ 0.5
- A45C C60A C66U — lower, ≤ 0.5
- C49G U64G A65G A70U — higher, 0.683
- U19A C30G A36G C61G — lower, ≤ 0.5
- G10C C29G G44C C49A U64C — lower, ≤ 0.5
- C11G A21U C24U U64A A65G G67U — lower, 0.573
- C24G C27G A37G — lower, 0.575
- U7G A14C A20G C22U C49G G56C A70G — lower, ≤ 0.5
- G23A U26C C29U C33G — lower, ≤ 0.5
- C5G U16A A43G G63U — lower, 0.524
- U13C G51A A65C — lower, ≤ 0.5
- C30U A45G A65G — lower, 0.538
- A43U C55U — higher, 0.768
- C11A G38A U53A G63A G68A — higher, 0.635
- A15G A37G C55A — lower, ≤ 0.5
- C34U A40C C62U — lower, 0.507
- G6C A42C — higher, 0.808
- U26A A36U — higher, 0.606
- G41C C60G — higher, 0.695
- U53C A70U — higher, 0.848
- C4U C31G A40G A45C U53A A70U — lower, ≤ 0.5
- C24A C27G C61U — lower, 0.575
- C27G C46U — higher, 0.972
- G12C C22U U54C C61U G68A — lower, ≤ 0.5
- U2G G6A G25A A37U A40C — lower, ≤ 0.5
- U2A A69U — higher, 0.874
- G17A C22U U59A — lower, ≤ 0.5
- G38A G41C — higher, 0.659
- C5G A20G A40G G44A C46G — lower, 0.517
- U7C G23C — higher, 0.671
- U16A U19A A69C — higher, 0.747
- G10A A20C C24U A57G C61U — lower, ≤ 0.5
- U13C C24G C30A U47C — lower, ≤ 0.5
- C11A G25C C34G C46A A70G — lower, ≤ 0.5
- G6A A14U C55A — lower, 0.552
- U13A C27U U64C — higher, 0.937
- C62U G68A — higher, 0.838
- U2G G52A G56A — higher, 0.81
- A15G A42G A45C — lower, 0.557
- A37U A45U G68U — lower, ≤ 0.5
- U28A C29A A37G — lower, ≤ 0.5
- C5U C27U — higher, 1.09
- A37U U47A — higher, 0.796
- G9A A14G G23A G41C G51C — lower, ≤ 0.5
- C11U A21U C27A C34A A36U U47C — lower, ≤ 0.5
- G44A C55G — lower, 0.558
- A20U G41C — higher, 0.753
- U3A G17A C22U U35C A65G — lower, ≤ 0.5
- U7G C11U G12C C33U G63C G68U — lower, ≤ 0.5
- A20C C27U G51C U64A C66U A69C — lower, ≤ 0.5
- A14U A45U G68C — lower, ≤ 0.5
- A40C A42C G68C — lower, 0.569
- U19C C22G A65U — lower, 0.547
- U8A A15C A21G C27U C46U — lower, ≤ 0.5
- G18A U19A C27U — higher, 0.707
- G12C A36C G50A — lower, ≤ 0.5
- U7G G23C A45U G51C — lower, ≤ 0.5
- G17A A21G U26C C66A — lower, ≤ 0.5
- C4A C34G C61A — lower, ≤ 0.5
- G9C C11G C24U C31U U59G A70C — lower, ≤ 0.5
- C11G A21G A40G A69U — lower, ≤ 0.5
- U3C G18C C30U A36U C55A — lower, ≤ 0.5
- C24U A45G C49U — higher, 0.931
- C49U G50A — higher, 0.93
- A20C C31U — higher, 1.03
- G25U U32C A36U G56C A65C — lower, ≤ 0.5
- U8A G18A C30G A40C U47C G52A — lower, ≤ 0.5
- A14G C30U C46A G50A — lower, ≤ 0.5
- C5U A14G A21U A36U G48C C55U — higher, 0.627
- C5U A37G U59G G68C — lower, ≤ 0.5
- C34G G44A C49A U53A A69U — lower, ≤ 0.5
- U3C C55U — higher, 0.687
- G6A C29U — higher, 0.748
- C5A C33U G39C C55A G67C — lower, ≤ 0.5
- C30U G52A — higher, 0.785
- C5A C34G A65C — lower, ≤ 0.5
- G52C U64G — higher, 0.614
- U13C C33U A45G G50A C66A G68A A70U — lower, ≤ 0.5
- C22U C31U U47G — lower, ≤ 0.5
- U3C C4U C60A C66G — lower, ≤ 0.5
- U2A A20C G68A — higher, 0.719
- G9U C27U C29A C31A — lower, ≤ 0.5
- G18C U28G A36C G38C — lower, ≤ 0.5
- U47C U64C — higher, 0.926
- C5A U8A C46G — lower, ≤ 0.5
- G41C C60U U64G — lower, ≤ 0.5
- U13C A14U C31G G50A A65C — lower, 0.531
- C22A C34G A36G G48C — lower, ≤ 0.5
- U13C A15U C46A C66U — lower, ≤ 0.5
- A14C A20U C66U — lower, ≤ 0.5
- C33G A42U G63A — lower, 0.516
- C27G C49U G63C — lower, ≤ 0.5
- C11U A14C U54A — lower, ≤ 0.5
